Laboratory results: PubChem BioAssay
Values without a mark were called inactive.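 How the source made its calls: active means growth inhibition above 25% in both replicates, a cutoff set 3 SD above the mean; inconclusive means above 25% in only one replicate; inactive means the rest.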

Assay: OD615 S. cerevisiae growth inhibition, permissive medium, pilot counter-assay, permissive growth control for S. cerevisiae lifespan shortening project (AID 705)
Conditions: OD615, 24 h, at 10 µM, hits give high values
How it was run: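 Material: engineered DeaD yeast; compound dosing: one dose 10 µM, DMSO 0.25% final; measure: yeast growth inhibition indicated by reduced 24 h OD615; detection: OD615 turbidity read; incubation: cells pre-grown 4 h, then 24 h compound exposure, 30 °C humidified; medium: permissive synthetic complete medium with raffinose and galactose carbon sources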

Structure (SMILES) | growth inhibition [%]
Cc1cc(NC(=O)C2CC(c3ccc(F)cc3)=NO2)no1 (stereo unspecified) | -0.42
CN1CCN(Cc2nc3c(c(=O)n(C)c(=O)n3C)n2CCc2ccccc2)CC1 | -8.96
CCOC(=O)c1ccc(NC(=O)CSc2nc3c(c(=O)n2-c2ccccc2OC)SCC3)cc1 | -1.49
C=COCCn1c(-c2nonc2N)nc2ccccc21 | -6.54
Cc1cc(OCC(=O)Nc2cc(-c3nn4c(C)nnc4s3)ccc2C)ccc1Cl | 2.82
O=C(Cn1cc2c(n1)CCCCC2)NCc1ccccc1 | -13.4
COc1cccc(N2CCN(C(=O)c3ccc4nc(N5CCCCC5)sc4c3)CC2)c1 | -4.55
CCOC(=O)c1c(C)oc2cc(Br)c(O)c(Br)c12 | -19
O=C(CSc1ccc2nnc(-c3ccccn3)n2n1)NCc1ccc2c(c1)OCO2 | -0.545
Cc1ccnc(N2C(=O)c3ccccc3C2Nc2cccc(C)c2C)c1 (stereo unspecified) | -14
COc1cccc(/C=C2\N=C(SC)SC2=O)c1OC | -20.1
Cn1c(NC(=O)c2ccc(Cl)cc2Cl)cc(=O)n(C)c1=O | -4.17
CC(=O)Nc1cccc(N2C(=O)CC(Cc3ccccc3)C2=O)c1 (stereo unspecified) | -6.24
COC(=O)C(C)NC(=O)C1CCCN1S(=O)(=O)c1cc(C)c(Cl)cc1C (stereo unspecified) | -5.19
Cc1ccc(N(C(=O)CC2NC(=O)NC2=O)C2(C(=O)NC3CCCC3)CCCCC2)cc1 (stereo unspecified) | -9.96
CC1(C)CC(=O)C=C(Nc2ccccc2F)C1 | -10.4
